Reference: ChEMBL document CHEMBL1141405, “Design and synthesis of novel sulfonamide-containing bradykinin hB2 receptor antagonists. 2. Synthesis and structure-activity relationships of alpha,alpha-cycloalkylglycine sulfonamides” (J Med Chem, 2007)

Legend:
B2 bradykinin receptor [1] = target: T1, B2 bradykinin receptor (Homo sapiens, UniProt P30411); assay: Antagonist potency at human bradykinin B2 receptor assessed as effect on inositol monophosphate accumulation in CHOdhfr- cells; assay type: functional, cell-based; settings: read-out: pA2 (converted)
T1 sequence (P30411 whole entry): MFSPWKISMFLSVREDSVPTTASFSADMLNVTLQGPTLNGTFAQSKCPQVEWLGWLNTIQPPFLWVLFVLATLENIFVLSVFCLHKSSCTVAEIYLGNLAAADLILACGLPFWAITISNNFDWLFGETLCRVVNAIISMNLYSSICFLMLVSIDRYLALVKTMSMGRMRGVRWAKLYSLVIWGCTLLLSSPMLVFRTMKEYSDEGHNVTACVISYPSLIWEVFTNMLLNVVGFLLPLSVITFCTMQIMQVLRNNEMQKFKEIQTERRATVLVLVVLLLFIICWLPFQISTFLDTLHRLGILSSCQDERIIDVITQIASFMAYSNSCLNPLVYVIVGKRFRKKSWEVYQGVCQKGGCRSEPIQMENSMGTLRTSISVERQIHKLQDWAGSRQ
How it was run: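 pA2 derived from antagonism of bradykinin-stimulated inositol monophosphate accumulation in CHOdhfr- cells stably transfected with the human B2 receptor.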

B1 bradykinin receptor = target: T2, B1 bradykinin receptor (Homo sapiens, UniProt P46663); assay: Binding affinity to human bradykinin B1 receptor
T2 sequence (P46663 whole entry): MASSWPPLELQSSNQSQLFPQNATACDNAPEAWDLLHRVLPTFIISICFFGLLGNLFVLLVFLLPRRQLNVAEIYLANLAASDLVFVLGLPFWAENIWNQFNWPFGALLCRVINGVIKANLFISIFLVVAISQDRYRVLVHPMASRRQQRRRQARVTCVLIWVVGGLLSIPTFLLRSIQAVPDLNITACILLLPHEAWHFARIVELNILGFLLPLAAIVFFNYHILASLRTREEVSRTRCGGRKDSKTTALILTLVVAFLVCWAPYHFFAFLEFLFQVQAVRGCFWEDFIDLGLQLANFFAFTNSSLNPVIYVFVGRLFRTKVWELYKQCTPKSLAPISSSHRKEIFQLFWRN

[2] = target: T3, B2 bradykinin receptor (Cavia porcellus) (UniProt O70526); assay: Effect on BK-induced hypotension in Dunkin Hartley guinea pig at 100 nmol/kg, it; assay type: functional
T3 sequence (whole entry): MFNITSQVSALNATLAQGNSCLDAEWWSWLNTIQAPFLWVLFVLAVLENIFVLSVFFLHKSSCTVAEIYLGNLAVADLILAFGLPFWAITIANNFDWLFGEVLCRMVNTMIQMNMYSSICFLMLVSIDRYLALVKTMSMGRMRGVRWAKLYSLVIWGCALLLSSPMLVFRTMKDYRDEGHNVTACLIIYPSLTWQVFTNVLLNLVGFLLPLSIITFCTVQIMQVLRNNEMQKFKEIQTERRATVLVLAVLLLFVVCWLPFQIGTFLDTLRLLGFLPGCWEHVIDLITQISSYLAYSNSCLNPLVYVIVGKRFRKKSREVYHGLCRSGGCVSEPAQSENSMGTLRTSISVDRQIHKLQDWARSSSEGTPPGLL
How it was run: (§1)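 Compound was given intratracheally to anaesthetized guinea pigs. Five min later, BK (10 nmol/kg iv) challenge was given and repeated every 30 min for 210 min. Blood pressure was monitored. Result is Σ%: residual BK response as % of basal, normalized to control at each observation time (5–210 min), expressed as % of theoretical maximum.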

[3] = target: T3, B2 bradykinin receptor (Cavia porcellus); assay: Inhibition of BK-induced bronchoconstriction in Dunkin Hartley guinea pig at 100 nmol/kg, it; assay type: functional; design: scale not given: the % may be the effect or the level left
How it was run: as §1, with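 “Pulmonary insufflation” for “Blood”, “5–210 min” for “each observation”, “points,” for “(5–210 min),”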

B2 bradykinin receptor [4] = target: T1, B2 bradykinin receptor; assay: Displacement of [3H]BK from human bradykinin B2 receptor transfected in CHO cells; assay type: cell-based
How it was run: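 pKi from inhibition of specific [3H]-BK binding to membrane preparations of CHO cells stably transfected with the human B2 receptor.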

| Kb (B2 bradykinin receptor [1]) [nM] | Ki (B1 bradykinin receptor) [nM] | Activity [2] [%] | Activity [3] [%] | Ki (B2 bradykinin receptor [4]) [nM] | SMILES |
| --- | --- | --- | --- | --- | --- |
| 1.26 | > 10000 | 94 | 35 | – | Cc1cc(C)c2cccc(OCc3c(Cl)ccc(S(=O)(=O)NC4(C(=O)N5CCN(C(=O)[C@@H](N)CCCC[N+](C)(C)C)CC5)CCCC4)c3Cl)c2n1 |
| 0.501 | > 10000 | 100 | 24 | 0.0501 | Cc1cc(C)c2cccc(OCc3c(Cl)ccc(S(=O)(=O)NC4(C(=O)N5CCN(C(=O)[C@@H](N)CCC[N+](C)(C)C)CC5)CCCC4)c3Cl)c2n1 |
| 3.16 | > 10000 | – | – | 0.2 | Cc1cc(C)c2cccc(OCc3c(Cl)ccc(S(=O)(=O)NC4(C(=O)N5CCN(C(=O)[C@H](CCCCN(C)C)N(C)C)CC5)CCCC4)c3Cl)c2n1 |
| 2 | > 10000 | – | – | 0.316 | Cc1cc(C)c2cccc(OCc3c(Cl)ccc(S(=O)(=O)NC4(C(=O)N5CCN(C(=O)[C@@H](N)CCCCN)CC5)CCCC4)c3Cl)c2n1 |
| 0.158 | > 10000 | 89 | 59 | 0.0501 | Cc1cc(C)c2cccc(OCc3c(Cl)ccc(S(=O)(=O)NC4(C(=O)N5CCN(C(=O)[C@@H](N)CCC[N+](C)(C)C)CC5)CCSCC4)c3Cl)c2n1 |
| 2 | > 10000 | 87 | 45 | 0.316 | Cc1cc(C)c2cccc(OCc3c(Cl)ccc(S(=O)(=O)NC4(C(=O)N5CCN(C(=O)[C@@H](N)CC[N+](C)(C)C)CC5)CCCC4)c3Cl)c2n1 |
| 1.58 | > 10000 | – | – | 0.501 | Cc1cc(C)c2cccc(OCc3c(Cl)ccc(S(=O)(=O)NC4(C(=O)N5CCN(C(=O)[C@@H](N)CCC[N+](C)(C)C)CC5)CCNCC4)c3Cl)c2n1 |
| 1.58 | > 10000 | – | – | 0.251 | Cc1cc(C)c2cccc(OCc3c(Cl)ccc(S(=O)(=O)NC4(C(=O)N5CCN(C(=O)CCCC[N+](C)(C)C)CC5)CCCC4)c3Cl)c2n1 |
| 2 | > 10000 | 83 | 65 | – | Cc1cc(C)c2cccc(OCc3c(Cl)ccc(S(=O)(=O)NC4(C(=O)N5CCN(C(=O)CCC[N+](C)(C)C)CC5)CCCC4)c3Cl)c2n1 |
| 0.251 | > 10000 | 86 | 40 | 0.0794 | Cc1cc(C)c2cccc(OCc3c(Cl)ccc(S(=O)(=O)NC4(C(=O)N5CCN(C(=O)[C@@H](N)CCC[N+](C)(C)C)CC5)CCN(C)CC4)c3Cl)c2n1 |
| 6.31 | > 10000 | – | – | 0.2 | Cc1cc(C)c2cccc(OCc3c(Cl)ccc(S(=O)(=O)NC4(C(=O)N5CCN(C(=O)[C@H](CCCC[N+](C)(C)C)[N+](C)(C)C)CC5)CCCC4)c3Cl)c2n1 |
| 1.26 | > 10000 | – | – | 0.158 | CC(=O)N1CCC(NS(=O)(=O)c2ccc(Cl)c(COc3cccc4c(C)cc(C)nc34)c2Cl)(C(=O)N2CCN(C(=O)[C@@H](N)CCC[N+](C)(C)C)CC2)CC1 |
| 2 | > 10000 | – | – | 1.26 | Cc1cc(C)c2cccc(OCc3c(Cl)ccc(S(=O)(=O)NC4(C(=O)N5CCN(C(=O)CCCCCNC(=N)N)CC5)CCCC4)c3Cl)c2n1 |
| 1.58 | > 10000 | 84 | 39 | – | Cc1cc(C)c2cccc(OCc3c(Cl)ccc(S(=O)(=O)NC4(C(=O)N5CCN(C(=O)[C@H](CCCCN)[N+](C)(C)C)CC5)CCCC4)c3Cl)c2n1 |
| 5.01 | > 10000 | – | – | – | Cc1cc(C)c2cccc(OCc3c(Cl)ccc(S(=O)(=O)NC4(C(=O)N5CCN(C(=O)CCCCC[N+](C)(C)C)CC5)CCCC4)c3Cl)c2n1 |
| 2.51 | > 10000 | – | – | 0.2 | Cc1cc(C)c2cccc(OCc3c(Cl)ccc(S(=O)(=O)NC4(C(=O)N5CCN(C(=O)[C@H](CCC[N+](C)(C)C)[N+](C)(C)C)CC5)CCCC4)c3Cl)c2n1 |

| SMILES | Kb (B2 bradykinin receptor [1]) [nM] | Ki (B1 bradykinin receptor) [nM] | Activity [2] [%] | Activity [3] [%] | Ki (B2 bradykinin receptor [4]) [nM] |
| --- | --- | --- | --- | --- | --- |
| Cc1cc(C)c2cccc(OCc3c(Cl)ccc(S(=O)(=O)NC4(C(=O)N5CCN(C(=O)C[C@@H](N)CCCNC(=N)N)CC5)CCCC4)c3Cl)c2n1 | 0.794 | > 10000 | 100 | 78 | – |
